Published values collected from several papers.
Lines come from different studies, so protocols differ. pEC50, pIC50: −log10 of the molar value.
Organism: Plasmodium falciparum
Observed: parasite growth
Technique: SYBR Green

CCCCCNC[C@@H](O)c1cc(Cl)cc2c1-c1ccc(Cl)cc1C2  pIC50 (W2; 48 h, drug-resistant strain, blood stage): 8.07
CCN(CC)CCCC(C)Nc1ccnc2cc(Cl)ccc12 (centres unmarked)  pIC50 (MDR, TM90; 72 h, drug-resistant strain, blood stage): 6.45
O=C1C(NCCc2c[nH]c3ccccc23)=CC2=NCCc3c[nH]c1c32  pIC50 (3D7; blood stage): 6.80
C[C@@H]1CC[C@H]2[C@@H](C)C(=O)O[C@@H]3O[C@@]4(C)CC[C@@H]1[C@]32OO4  pIC50 (DD2; drug-resistant strain, blood stage): 7.12
C[N+]1=C2C=C(NCCc3ccc(O)cc3)C(=O)c3[nH]cc(c32)CC1  pIC50 (W2; blood stage): 7.49
COc1ccc(C2CC3=C(C(=O)O2)C(c2ccccc2Cl)C(C(=O)OC(C)(C)C)=C(C)N3)cc1OC (mixture of isomers)  pEC50 (3D7; 72 h, blood stage): < 4.89
CCN(CC)CCCC(C)Nc1ccnc2cc(Cl)ccc12 (centres unmarked)  pIC50 (DD2; drug-resistant strain, blood stage): 6.07
O=C1c2[nH]cc3c2C(=NCC3)c2c(-c3ccc(O)cc3)c[nH]c21  pIC50 (3D7; blood stage): 5.68
O[C@H](CN[C@H](COCC1CC1)Cc1ccccc1)c1cc(Cl)cc2c1-c1ccc(Cl)cc1C2  pIC50 (W2; 48 h, drug-resistant strain, blood stage): 8.55
O=Cc1cn(Cc2cn(-c3ccnc4cc(Cl)ccc34)nn2)c2ccccc12  inhibition (3D7; 5 µM, blood stage): -4.99%
COCC(=O)N1CCC[C@H](C(=O)NCc2nc(-c3ccccc3)cs2)C1  pEC50 (DD2; 72 h, blood stage): 7.16
CCN(CC)CCCC(C)Nc1ccnc2cc(Cl)ccc12 (centres unmarked)  pIC50 (DD2; 96 h, drug-resistant strain, blood stage): 7.12
COCC(=O)N1CCC[C@H](C(=O)NCc2nc(-c3ccc(C#N)cc3)cs2)C1  pEC50 (DD2; 72 h, blood stage): 7.74
C[N+]1=C2C=C(N)C(=O)c3[nH]cc(c32)CC1  pIC50 (W2; blood stage): 6.17
CCCCCCNCC(O)c1cc(Cl)cc2c1-c1ccc(Cl)cc1C2 (racemic)  pIC50 (W2; 48 h, drug-resistant strain, blood stage): 8.22
CCOCC(=O)N1CCC[C@H](C(=O)NCc2nc(-c3ccc(C#N)cc3)cs2)C1  pEC50 (DD2; blood stage): 8.21
CCCCCCCNC[C@@H](O)c1cc(Cl)cc2c1-c1ccc(Cl)cc1C2  pIC50 (W2; 48 h, drug-resistant strain, blood stage): 8.33
Cn1cc2c3c1C(=O)C(N)=CC3=NCC2  pIC50 (W2; blood stage): 5.24
C[C@@H]1CC[C@H]2[C@@H](C)C(=O)O[C@@H]3O[C@@]4(C)CC[C@@H]1[C@]32OO4  pEC50 (72 h): 7.85
O[C@@H](CNCCN1CCN(C(c2ccccc2)c2ccccc2)CC1)c1cc(Cl)cc2c1-c1ccc(Cl)cc1C2  pIC50 (W2; 48 h, drug-resistant strain, blood stage): 7.89
